Bioassay records as filed in PubChem BioAssay.
The sample as a whole holds a higher share of hits than the screen did.
NALP1 inh: blocks the NALP1 inflammasome reconstituted in yeast. S. cerevisiae NALP1/ASC/caspase-1 growth, X-gal OD620, 72 h. inhibition, % at 10 µM. 280,000 tested, 0.61% active; in the data active = inhibition mostly above about 24%, no sharp cut-off; inactive = mostly below about 32%
T cruzi repl: T. cruzi replication inhibition | T. cruzi beta-gal in NIH3T3, luminescence, 90 h | inhibition, % (concentration not given with the values) | AID 1885 | 300,000 tested, 1.4% active;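 active = mean inhibition across valid replicates above about 55%, limit read from the data; inconclusive = mean below that limit but half or more replicates reach it; inactive = mean below it, under half of replicates reach it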;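 note: signal also drops with host cell toxicity which is not excluded here; higher percent means less beta-gal luminescence so fewer parasites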
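assay system = mouse NIH/3T3 fibroblasts infected with β-gal-expressing T. cruzi Tulahuen C4 | input = 5,000 NIH/3T3 host cells per well | buffer or medium = DMEM plus 2% FBS | timing = 3 h host attachment, then at least 90 h co-culture | measured by = GalScreen luminescence, 60 min | evaluation = luminescence reflecting intracellular parasite burden, expressed as percent inhibition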
PolyA inhibitor: blocks polyadenylation in yeast reporter cells | S. cerevisiae SKY197-pL101 polyadenylation reporter, beta-gal luminescence; efflux-impaired pdr1/pdr3 knockout yeast; score 100 = 6 SD above DMSO | activity score, % at 12 µM | 300,000 tested, 0.02% active | AID 1875;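 active = lowest replicate activity score at least 50, where 100 means six control SD above control mean; inconclusive = lowest score under 50 but half or more replicates reach 50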;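 note: yeast exposed to compound for 9 h at 30 °C; higher score means more reporter readthrough which indicates perturbed polyadenylation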
Calb FLC: C. albicans growth modulation with fluconazole. growth inhibition, % (no concentration beside the values). AID 1979. C. albicans CaCi-2 + fluconazole, Alamar Blue growth, 48 h. 300,000 tested, 0.57% active;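 active = growth inhibition above about 58% in most replicates, limit read from the data, passing the limit was not always enough; inconclusive = exactly half the replicates above a set limit; inactive = most replicates below a set limit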;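 note: all wells also contain fluconazole at 8 µg/ml as a sub-toxic cotreatment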
NALP3 yeast inh: blocks the NALP3 inflammasome reconstituted in yeast; 330,000 tested, 0.39% active; Yeast reconstituted NLRP3/ASC/caspase-1, beta-gal luminescence, 24 h; inhibition, % at 10 µM; AID 2825;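 active = inhibition of 50% or more; inactive = inhibition below 50%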
Lmaj promast: Leishmania major promastigote growth inhibition. AID 1063. 200,000 tested, 9% active. Leishmania major promastigotes, resazurin fluorescence viability. inhibition, % at 10 µM; in the data active = inhibition above about 50%;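 note: promastigotes grown with compound for 44 hours at 28 °C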
Hits are given with their value; . = inactive; ? = inconclusive; / = no result shown.

SMILES	NALP1 inh	T cruzi repl	PolyA inhibitor	Calb FLC	NALP3 yeast inh	Lmaj promast
CCOc1cc(N2CCOCC2)c(OCC)cc1NC(=O)COc1ccc2ccc(=O)oc2c1	.	.	.	.	.	.
Cc1cccc(C)c1NC(=O)C1(N2CCN(C(=O)c3ccco3)CC2)CCCCC1	.	.	.	.	.	.
COc1ccc(-n2cc(CNCC3CCOCC3)c(-c3cccc(F)c3)n2)cc1	.	.	.	.	.	87
COc1ccc2c(c1OC)C(=O)N1N=C(c3ccc(Br)cc3)CC21 (stereo not given)	.	.	.	.	.	.
c1ccc(-c2nnc3sc(CN4CCC5(CC4)OCCO5)cn23)cc1	.	.	.	.	.	.
O=C(NC(=S)N1CCN(c2ccc(Cl)cc2[N+](=O)[O-])CC1)c1cccs1	.	.	.	.	/	75.2
CCOC(=O)c1[nH]cnc1C(=O)NC1CCN(C(=O)OC(C)(C)C)CC1	/	/	/	/	.	/
COC(/C(=N/O)c1ccc(Cl)cc1)c1ccccc1 (stereo not given)	.	.	.	.	.	/
O=C(Cc1ccccc1)NCC(=O)OCC(=O)c1ccccc1Cl	.	.	.	.	.	92.8
CC(C)c1ccc(NC(=O)Cc2c(C(=O)O)n(C)c3ccccc23)cc1	.	.	.	.	.	/
O=C1C=C(Nc2ccccc2)C(=O)c2ccccc21	.	.	.	.	.	100
O=C(CN1CC(c2ccccc2)CC1=O)N/N=C/c1cc(Br)ccc1O (stereo not given)	.	.	.	.	.	98
Cc1sc(NC(=O)CSc2nc(N)cc(N)n2)c(C#N)c1C	/	.	.	.	.	/
O=C1CC(C2CCCO2)C(=O)N1c1ccccc1 (stereo not given)	.	.	.	.	.	.
CC(C)c1ccc(C2=C(O)c3ccccc3C(=O)C2=O)cc1	.	.	.	99.2	.	.
CN(C)CC(O)COc1ccc(-c2ccc(C#N)cc2)cc1 (stereo not given)	.	.	.	.	.	98
CCC1(C)Cc2ccccc2-c2[nH][nH]c(=O)c21 (stereo not given)	.	.	/	.	.	.
C=C(C)CSc1nc2sc3c(c2c(=O)n1C1CCCCC1)CCN(C)C3	.	59	.	.	.	/
CCCCCCCCCC[n+]1cccc(C(=O)N(CC)CC)c1	.	.	.	.	.	90.5
Cc1cc(N/N=C/c2ccccc2Br)nc2ccccc12	.	?	.	.	.	52
CC(C)N(C(=O)c1sc2cc([N+](=O)[O-])ccc2c1Cl)C(C)C	.	.	.	.	.	97
COc1cccc(C(=O)N2CCN(C3CCN(Cc4ccccc4)CC3)CC2)c1	.	/	/	/	/	89.8
Cc1ccn2c(NC3CCCCC3)c(C)nc2c1	.	.	.	.	.	.
Cc1ccc(C)c(N2CCN(C(=O)CCCN3C(=S)NC(C)(C)CC3C)CC2)c1 (stereo not given)	.	.	.	.	.	.
Cc1cc(C)cc(OCCCCCNCCO)c1	.	.	/	.	.	52
SMILES	NALP1 inh	T cruzi repl	PolyA inhibitor	Calb FLC	NALP3 yeast inh	Lmaj promast
COc1ccc(-c2c(C)oc3c(CN4CCN(CCO)CC4)c(O)ccc3c2=O)cc1OC	.	.	.	.	.	99.3
c1ccc2sc(N3CCCN(Cc4nc(-c5cnccn5)no4)CC3)nc2c1	.	.	.	.	.	.
CCN(C(=O)CSc1nc2cc(C(F)(F)F)ccc2n1Cc1ccccc1)C1CCS(=O)(=O)C1 (stereo not given)	.	.	.	.	.	98
O=[N+]([O-])c1nn(-c2ccc3c(c2)OCCO3)n(O)c1=NC1CCCCC1	.	.	.	.	.	70.1
COc1ccc(OC)c(-c2cc(C(=O)Nc3c(C)nn(Cc4ccc(Cl)cc4)c3C)no2)c1	.	?	.	.	.	52
Cc1ccc(NCC(=O)Nc2c(C)n(C)n(-c3ccccc3)c2=O)cc1S(=O)(=O)N(C)C	.	.	.	.	.	/
COc1cc2c(cc1OC)C(c1ccccc1)N(C(=O)C(C)(C)C)CC2 (stereo not given)	.	.	.	.	.	/
COc1ccc(C(=O)N2CCN(C3CCN(Cc4ccccc4)CC3)CC2)cc1OC	.	.	.	.	.	.
O=C(Nc1cccnc1)c1ccc(S(=O)(=O)N2CCCCCC2)cc1	.	.	.	.	.	.
COc1cccc2[nH]c3c(N4CC(C)CC(C)C4)ncnc3c12 (stereo not given)	.	56.6	.	.	.	99.9
O=C(Nc1cc(C(F)(F)F)ccc1N1CCOCC1)c1cccs1	.	.	.	.	.	.
Cc1ccc(NC(=O)CSc2ncccc2C(=O)Oc2cccc([N+](=O)[O-])c2)cc1Cl	.	.	.	.	.	70
COCCN(C(=O)C1CCN(C(=O)c2ccccc2C)CC1)c1c(N)n(CC(C)C)c(=O)[nH]c1=O	/	/	/	/	.	/
COc1ccc(C(=O)COC(=O)c2cc(C)no2)c(OC)c1	/	/	/	/	.	/
COCCOC(=O)C1=C(N)OC2=C(C(=O)CCC2)C1c1cccnc1 (stereo not given)	.	/	/	/	.	.
O=C1/C(=C/c2cccnc2)SC(=NCc2ccccc2)N1Cc1ccccc1	.	62.8	.	.	.	.
Cc1ccc(NC(=S)c2nc3ccccc3[nH]2)c(C)c1	.	.	.	.	.	87
CCOC(=O)Nc1ccc2c(CN(C)Cc3ccc(F)cc3)cc(=O)oc2c1	.	.	.	.	.	/
COC(=O)c1ccc(C2Nc3cccc4cccc(c34)N2)cc1	.	67	.	.	.	.
CCOc1ccc(Nc2nc(N)nc(CN3CCN(c4ccccc4F)CC3)n2)cc1	.	.	.	.	.	52
Cc1nnc(NC(=O)C2CCN(S(=O)(=O)c3ccc(F)c(F)c3)CC2)o1	/	/	/	/	.	/
CCN(CC)P(=O)(Nc1ccc(C)cc1Br)c1ccc(N(C)C)cc1NC(=O)c1ccco1 (stereo not given)	.	64	.	.	.	65
O=C(N/N=C/c1cc(Br)cc(Cl)c1O)c1ccc2c(c1)OCO2	/	.	.	94	.	/
Nc1ccc(-c2n[nH]c(=O)c3ccccc23)cc1N	.	.	.	.	.	.
O=C(/C=C/c1ccc(Cl)cc1Cl)Nc1cccc(S(=O)(=O)NC2=NCCCCC2)c1	.	.	.	.	.	51.5
CCc1ccc(-c2nc(CN3CCC(C(=O)NCCN(CC)c4ccccc4)CC3)c(C)o2)cc1	.	.	.	?	.	65
Cc1cc(Nc2ccc(N3CCC(C)CC3)cc2)n2ncnc2n1	.	.	.	.	.	.
O=C(/C=C/c1ccccc1)N1CCN(CCN2C(=O)c3cccc4cccc(c34)C2=O)CC1	.	.	.	.	.	100
CC[n+]1c(/C=C/Nc2ccccc2)oc2ccccc21	.	.	.	.	.	96
O=C(COC(=O)C1(c2ccc(F)cc2)CCCC1)N1CCc2ccccc21	.	.	.	.	.	.
